Sampled rows, rich in hits. Any-hit rate of the full collection: about 9.2%.
ERb coact inh: blocks coactivator binding to human estrogen receptor beta. Q92731. inhibition, % at 25.6 µM. hit rate 1.3% among 86,000. TR-FRET ER-beta LBD / SRC1-Cy5 peptide binding; receptor agonist-loaded with 1 µM estradiol;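 active means compounds whose percent inhibition of the receptor-coactivator binding signal exceeds about 50% in the single-dose screen, limit read from the data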;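 further: 0% = receptor plus peptide wells without compound and 100% = peptide-only wells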
Target sequence (Q92731 whole entry, looked up, the tested form may be a part): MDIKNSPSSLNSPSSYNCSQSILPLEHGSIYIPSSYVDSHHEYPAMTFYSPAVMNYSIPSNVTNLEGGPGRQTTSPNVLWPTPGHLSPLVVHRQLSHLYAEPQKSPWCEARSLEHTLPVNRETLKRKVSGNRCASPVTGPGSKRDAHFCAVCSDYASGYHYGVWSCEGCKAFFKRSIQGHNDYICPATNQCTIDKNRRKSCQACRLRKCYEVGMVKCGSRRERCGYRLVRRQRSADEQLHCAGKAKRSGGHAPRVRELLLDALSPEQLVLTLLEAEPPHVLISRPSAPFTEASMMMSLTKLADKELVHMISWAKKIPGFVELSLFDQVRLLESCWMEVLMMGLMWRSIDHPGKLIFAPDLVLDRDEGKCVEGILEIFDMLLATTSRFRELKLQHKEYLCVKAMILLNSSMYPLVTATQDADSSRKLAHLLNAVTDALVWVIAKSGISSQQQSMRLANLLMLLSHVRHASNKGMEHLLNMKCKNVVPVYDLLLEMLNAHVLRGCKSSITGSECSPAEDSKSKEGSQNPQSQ
H69AR inhibit: growth inhibitors of human H69AR lung tumor cells; viability, % at 10 µM; H69AR lung tumor viability, ATP luminescence, 72 h; hits give low values; AID 598; hit rate 6% among 85,000;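 active means viability at or below 40%; inactive means viability above 40%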;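 further: multidrug resistant small cell line overexpressing MRP-1 efflux transporter; 100% = mean luminescence of untreated control wells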
HUVEC inhibit: blocks proliferation of human endothelial cells | HUVEC proliferation, CellTiter-Glo luminescence, 72 h; hits give low values | viability, % at 10 µM (by protocol) | hit rate 1.1% among 86,000 | AID 648;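 active means viability at or below 30%; inactive means viability above 30%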;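 further: 100% = median luminescence of DMSO-only cell control wells on each plate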
Fibroblast inh: blocks proliferation of human lung fibroblasts. LL 47 human lung fibroblast viability, ATP luminescence; hits give low values. viability, % at 10 µM. hit rate 1.1% among 85,000. AID 719;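 active means viability at or below 50% in the single dose screen; inactive means viability above 50%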;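 further: compound exposure lasted 72 h before the ATP readout; 100% = median luminescence of untreated cell-only wells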
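Times – overnight cell rest, 72 h compound treatment at 37 °C · Test system – human lung fibroblast line LL 47, low passage · Amount – 1,150 cells in each well · Controls – cell-only wells, no compound · Doses – 0.1% DMSO in all compound wells · Measured by – CellTiter-Glo luminescence · Buffer or medium – IMEM plus 15% FBS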
ERa SRC1 inh: ER-alpha (human) coactivator binding inhibition; P03372; TR-FRET ER-alpha LBD / SRC-1 peptide, estradiol-bound; inhibition, % at 25.6 µM; hit rate 1.7% among 86,000; in the data active means inhibition above about 50%;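 further: 0% = receptor plus peptide control and 100% = peptide only without receptor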
ERa SRC1 pot: enhances coactivator binding to human estrogen receptor alpha; P03372; TR-FRET ERalpha-LBD/SRC-Cy5 coactivator binding, 2 h; 100 = basal binding, no effect; coactivator binding (% of control), % at 25.6 µM; hit rate 1.3% among 86,000; in the data active means activity above about 200%;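 further: binding measured in presence of low estradiol as agonist stimulus; 0% = peptide alone without receptor and 100% = receptor with peptide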
The depositor's hits bear a star; x = no result shown; [ ] = another dose, or the depositor's remark.

SMILES | ERb coact inh | H69AR inhibit | HUVEC inhibit | Fibroblast inh | ERa SRC1 inh | ERa SRC1 pot
CC(=O)N1CCc2cc(Br)cc(S(=O)(=O)NCC3CCCO3)c21 (configuration not stated) | 2.5 | 99.9 | 93.9 | 105.7 | 3.7 | 110.6
CCC(=O)N1CCN(c2cc3c(cc2F)c(=O)c(C(=O)O)cn3CC)CC1 | -11.2 | 99.5 | 96.3 | 100.7 | -3.6 | 129.2
Cc1cccc(NC(=S)NN2CCN(C)CC2)c1 | -16.6 | 87.3 | 94.7 | 101.8 | 3.0 | 109.3
CC(C)Cn1c(N)c(C(=O)NCC2CCCO2)c2nc3ccccc3nc21 (configuration not stated) | -3.7 | 36.0* | 74.0 | 80.3 | 4.5 | 56.1
Cc1cc(NC(=O)CS(=O)(=O)c2cn(Cc3ccccc3Cl)c3ccccc23)no1 | 14.0 | 87.9 | 104.5 | 94.0 | 14.6 | 660.0*[fluorescence artefact?]
CCC(C)NC(=O)CCNS(=O)(=O)c1ccc(Br)cc1 (configuration not stated) | 0.5 | 100.6 | 98.0 | 106.0 | 3.2 | 125.4
Cc1ccc2nc(NC(=O)CN(C)S(=O)(=O)c3ccc(Br)s3)sc2c1 | -1.0 | 21.2* | 57.2 | 96.7 | -2.9 | 132.2
O=C(N/N=C/c1ccc([N+](=O)[O-])s1)c1ccccc1Br | 15.1 | 15.7* | 62.0 | 63.0 | 13.5 | 88.8
CCCCC(=O)Nc1sc2c(c1C(N)=O)CCC2 | -0.9 | 90.6 | 87.5 | 95.6 | -2.0 | 107.9
C=C(C)COc1ccc(-c2[nH]ncc2Oc2cccc(OC)c2)c(O)c1 | -0.5 | 1.3* | 5.2* | 54.7 | 4.5 | 100.2
Cc1ccccc1Cn1c(=O)n(CCCC(=O)NCc2ccco2)c(=O)c2sccc21 | 11.9 | 60.1 | 102.8 | 95.8 | 2.6 | 79.6
COc1ccc(-n2nnnc2SCC(N)=O)cc1 | -7.7 | 93.5 | 93.1 | 87.7 | -13.1 | 112.4
COc1ccc(N2C3=C(CC4=C2CC(C)(C)CC4=O)C(=O)CC(C)(C)C3)cc1 | -2.1 | 88.9 | 10.4* | 6.0* | 9.3 | 59.5
CC1=C(C(=O)OC(C)C)C(c2ccco2)NC(=O)N1 (configuration not stated) | 54.7*[fluorescence artefact?] | 104.9 | 103.9 | 111.2 | 35.2 | 55.5
OC1CC(c2ccco2)NC2(CCCCC2)C1 (configuration not stated) | 1.9 | x | 100.3 | 100.1 | -4.1 | 110.0
COc1cc(C)c(C(C)C)cc1S(=O)(=O)n1cnc(C)c1 | -10.5 | 33.7* | 42.9 | 55.9 | 0.1 | 93.6
Cc1oc(-c2nc3ccccc3n2C)cc1C(=O)c1ccccc1 | -4.7 | 78.1 | 84.2 | 95.0 | -19.2 | 84.4
COc1cc(/C=C2/C(=N)N3C=CSC3=NC2=O)ccc1OCCCOc1cc(C)ccc1C | 15.0 | 19.1* | 15.2* | 70.2 | 28.7 | 117.8
Cc1nc2c(c(=O)n1CCC1=CCCCC1)c1nc3ccccc3nc1n2/N=C/c1ccco1 | 55.5* | 76.6 | 72.1 | 109.6 | 79.5*[fluorescence artefact?] | 105.1
N#CC1=C(SCC(=O)c2ccc(Br)cc2)NC2=C(C(=O)CCC2)C1c1ccco1 (configuration not stated) | 12.2 | 16.7* | 51.0 | 56.9 | 30.7 | 160.7
O=C1CNC(=O)/C1=C\N1CCN(C(c2ccccc2)c2ccccc2)CC1 | 7.3 | 76.8 | 87.5 | 96.1 | -2.0 | 83.8
Cc1ccccc1NC(=O)c1c(-c2ccccc2)noc1C | 4.8 | 88.3 | 93.2 | 91.0 | -1.5 | 122.8
COc1ccc(-c2oc(NC(=O)CCl)c(C#N)c2-c2ccc(OC)cc2)cc1 | 55.0*[fluorescence artefact?] | 1.8* | 4.3* | 26.1* | 7.0 | 55.5
Cn1c(SCC(=O)N2CCN(c3ccccc3)CC2)nnc1-c1cc2ccccc2o1 | -1.2 | 87.8 | 100.0 | 98.9 | -2.7 | 117.0
O=C(COc1ccc(-c2ccccc2)cc1)N1CCN(S(=O)(=O)Cc2ccccc2)CC1 | 3.9 | 26.3* | 48.8 | 52.3 | 9.4 | 101.8
SMILES | ERb coact inh | H69AR inhibit | HUVEC inhibit | Fibroblast inh | ERa SRC1 inh | ERa SRC1 pot
Cc1cc(C)nc(SCNC(=O)c2ccc(Cl)cc2)n1 | -7.9 | 95.2 | 94.7 | 98.9 | 2.7 | 114.2
COc1ccccc1-c1nn2c(C(F)(F)F)nnc2s1 | -7.3 | 84.3 | 82.6 | 92.2 | -6.1 | 105.7
Cn1c(N)c(C(=O)COC(=O)C2(c3ccc(Cl)cc3)CCCC2)c(=O)n(C)c1=O | -2.4 | 95.1 | 101.1 | 96.6 | -1.1 | 99.0
CCOC(=O)c1cccc(NC(=O)CN(c2ccc(C)cc2)S(=O)(=O)c2c(C)n[nH]c2C)c1 | 0.3 | 91.7 | 87.7 | 104.3 | 5.2 | 105.2
CN1C(=O)c2c(sc3c2CCCC3)NC1c1ccccc1O (configuration not stated) | 77.8*[fluorescence artefact?] | 63.7 | 89.2 | 101.1 | 18.9 | 60.9
Nc1nc2ccc(N3CCOCC3)cc2s1 | 24.4 | 82.9 | 98.3 | 94.1 | -7.1 | 82.2
COc1ccc(Cl)cc1NC(=O)C1CCCO1 (configuration not stated) | -12.6 | 111.7 | 95.5 | 87.7 | -2.5 | 88.4
CCC(C)NC(=O)c1c(-c2cc(Cl)c(OC)c(Cl)c2)noc1C (configuration not stated) | -1.8 | 96.0 | 103.9 | 96.3 | -2.6 | 97.4
CCOc1nc(-c2ccccc2)ccc1-c1noc(-c2ccncc2)n1 | 30.3 | 45.2 | 81.9 | 96.6 | 33.4 | 196.2
Cc1cc(C(=O)CSc2nnnn2-c2ccccc2)c(C)n1CC1CCCO1 (configuration not stated) | 19.0 | 77.0 | 75.7 | 105.5 | 15.5 | 96.0
O=C1CN(Cc2ccccc2)C(=NCc2ccco2)S1 | 11.9 | 93.2 | 96.6 | 93.9 | 9.7 | 123.1
Cc1onc(-c2ccccc2)c1C(=O)Nc1cc(C(F)(F)F)ccc1N1CCOCC1 | -0.1 | 22.7* | 39.2 | 47.6* | -4.8 | 115.5
O=C1CC(c2ccc(F)cc2)Cc2nc(NCC3CCCO3)ncc21 (configuration not stated) | -10.0 | 92.4 | 103.3 | 94.3 | 59.8* | 93.3
Cc1nnc(NC(=O)c2ccc(-c3cccc(C(F)(F)F)c3)o2)s1 | 45.9 | 90.5 | 84.3 | 86.0 | 43.6 | 288.5*
COc1ccc(-c2nn(C)c(=O)c3ccccc23)cc1NC(=O)Cn1nc(C)c2ccccc2c1=O | 50.4*[fluorescence artefact?] | 3.3* | 83.8 | 86.9 | 63.2* | 287.4*[fluorescence artefact?]
CCc1nc(SCC(=O)NCCc2ccccc2)c2oc3ccccc3c2n1 | 24.0 | 96.7 | 121.8 | 93.2 | 41.9 | 98.6
c1ccc2c(c1)oc1c(NCc3ccc4c(c3)OCO4)ncnc12 | -5.0 | 88.8 | 99.1 | 99.4 | -3.5 | 377.8*[fluorescence artefact?]
O=C(CN1C2=NCCN2c2ccccc21)C12CC3CC(CC(C3)C1)C2 | -10.5 | 34.6* | 51.9 | 96.0 | -0.6 | 111.6
CSc1nc(SCC(=O)NCc2ccco2)c2c3c(sc2n1)CN(C)CC3 | 35.4 | 63.4 | 77.4 | 88.8 | 51.9*[fluorescence artefact?] | 58.1
NC(=O)Nc1ccc(F)cc1 | 1.6 | 98.9 | 92.1 | 102.4 | 2.7 | 107.9
Cc1ccc(S(=O)(=O)N2CCC[C@H]2C(=O)OC(C)C(=O)Nc2ncc(Cl)cc2Cl)cc1 (some centres not stated) | -17.6 | 96.2 | 95.8 | 103.0 | -3.1 | 102.3
Cc1cc(C)c(C#N)c(SCc2ccccc2)n1 | -2.7 | 85.1 | 99.1 | 98.1 | 1.4 | 94.5

Screening data deposited in PubChem by several laboratories.
